# DENV2 CPE – inhibitors of DENV2 cytopathic effect. DENV2-infected cells, cytopathic effect rescue, plate reader. CPE inhibition, % at 9.99 µM. 350,000 tested, 1.7% active. AID 651640; in the data active means CPE inhibition above about 20%, passing the limit was not always enough; inconclusive means no clear call, values can overlap the other calls; tested in BHK-21 cells;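 further: 0% = median of neutral control wells and 100% = median of positive control wells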
# E-sel inducer – induces E-selectin expression in human endothelial cells | HUVEC E-selectin immunofluorescence imaging; normalized: neutral wells 0, TNF-alpha wells 100 | AID 686992 | activation, % at 7.58 µM | 260,000 tested, 0.37% active | P16581;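 active means mean E-selectin-positive cell signal at least 10% of the positive control, reached in at least 60% of replicates, without over 20% cell loss; inconclusive means no rule given, readout overlaps actives, possibly toxicity-flagged; inactive means the rest, including those meeting only one limit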
#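 System: HUVEC / Compound: single concentration / Signal: immunofluorescence imaging / Read-out: percent E-selectin-positive cells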
# SIRT5 inh – sirtuin-5 (human) deacylase inhibition; Q9NXA8; inhibition, % at 15 µM; AID 652115; 330,000 tested, 1.1% active; Purified SirT5, succinyl-peptide AMC, trypsin-coupled fluorescence; in the data active means inhibition above about 15%; inconclusive means no clear call, values can overlap the other calls
# Target sequence (Q9NXA8 whole entry, looked up): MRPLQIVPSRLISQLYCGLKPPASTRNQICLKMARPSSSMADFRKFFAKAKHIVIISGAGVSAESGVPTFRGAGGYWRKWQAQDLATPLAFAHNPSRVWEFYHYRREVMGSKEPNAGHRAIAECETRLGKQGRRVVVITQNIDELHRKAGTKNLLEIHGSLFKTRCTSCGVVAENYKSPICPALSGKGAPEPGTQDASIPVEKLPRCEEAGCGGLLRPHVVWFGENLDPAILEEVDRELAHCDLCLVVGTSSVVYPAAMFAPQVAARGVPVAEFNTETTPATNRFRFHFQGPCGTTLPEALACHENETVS
# Numbers without * were called inactive; ? = inconclusive; . = no result given; ! = not confirmed by another sample. Shown are actives, neighbours in structure and some others; about 2.8% of the full set was active somewhere.
SMILES,DENV2 CPE,E-sel inducer,SIRT5 inh
COc1ccc(S(=O)(=O)Nc2ccc3c(c2)C(=O)N([C@@H](C)CO)C[C@@H](C)[C@H](CN(C)S(=O)(=O)c2ccc(C)cc2)OCCCC[C@@H](C)O3)cc1,?,.,18.5*
CN1c2ccc(Br)cc2[C@H]2[C@H](CCN2C(=O)C2CCCCC2)[C@@H]1CO,-2.1,0.0,0.7
CSc1nc(SCC(=O)O)c2sc3nc(-c4ccccc4)c4c(c3c2n1)CCC4,4.1,.,18.5*
O=C(CC1CC1)N1CC(=O)N2[C@H](CO)[C@@H](c3ccc(C#Cc4ccc(F)cc4)cc3)[C@H]2C1,0.7,-0.5,-2.0
C[C@H](CO)N1C[C@H](C)[C@H](CN(C)Cc2ccc(Oc3ccccc3)cc2)Oc2ccc(NC(=O)CCC(F)(F)F)cc2C1=O,?,0.2,15.1*
NC(=O)[C@H]1[C@@H]2C(=O)O[C@@H](c3ccccc3)[C@@H](c3ccccc3)N2[C@@H](c2ccccc2OCCO)[C@]12C(=O)Nc1ccc(C#CC3(O)CCCCCC3)cc12,-4.6,.,16.0*
COc1ccc(C2CC(c3cccs3)=NN2C(=O)CCC(=O)O)cc1 (centres undefined),2.4,0.0,0.3
O=S(=O)(c1ccccc1F)N1CC[C@@H]2[C@H](CO)Nc3ccc(-c4ccccc4F)cc3[C@@H]21,-25.0,-0.5,5.8
CNC[C@@H]1Oc2ccc(NC(=O)C3CCCCC3)cc2C(=O)N([C@@H](C)CO)C[C@@H]1C,-5.7,0.0,4.8
COc1ccc(NC(=O)Nc2ccc3c(c2)CC(=O)N([C@@H](C)CO)C[C@H](C)[C@H](CN(C)S(=O)(=O)c2cccs2)O3)cc1,.,0.0,.
C/C=C/c1cnc2c(c1)C(=O)N([C@@H](C)CO)C[C@H](C)[C@@H](CN(C)S(=O)(=O)c1ccc(OC)cc1)O2,-9.5,.,-3.0
CCCNC(=O)OC1CC2CC1[C@H]1CCCCN1C2=O (some centres undefined),29.3*,0.1,8.9
C[C@H](CO)N1C[C@H](C)[C@@H](CN(C)S(=O)(=O)c2ccc(Cl)cc2)Oc2ccc(NC(=O)C3CC3)cc2CC1=O,30.4*,0.1,-3.3
COCCNC(=O)C[C@@H]1CC[C@H]2[C@H](COc3ccc(NC(=O)c4cc(C)on4)cc3C(=O)N2C)O1,-1.4,0.0,0.1
COC(=O)C1=C(C)N(Cc2ccccc2C(F)(F)F)C(=NCc2ccccc2)NC1c1ccc(C(F)(F)F)cc1 (centres undefined),-0.2,-0.4,-1.1
CC(C)(C)c1n[nH]c2c1CCCC2,-8.8,7.3,41.8*
CN1C(=O)c2cc(NC(=O)C3CCOCC3)ccc2OC[C@H]2O[C@@H](CC(=O)NC3CCCC3)CC[C@@H]21,9.1,0.0,-2.6
O=C(Nc1cc(C(=O)Nc2ccccc2C(=O)O)cc(C(=O)Nc2ccccc2C(=O)O)c1)c1ccccc1,-1.5,-0.1,24.7*
CCCNC(=O)N1C[C@@H]2[C@H](c3ccccc31)[C@@H](CO)N2Cc1ccccc1F,-4.4,0.2,-0.1
COc1ccc2c3c(n(C)c2c1)[C@@H](CO)N(C)CC31CCN(C(=O)c2cccnc2)CC1,-4.7,-0.1,-4.3
O=C(C[C@@H]1C[C@@H]2c3cc(NC(=O)C4CCC4)ccc3O[C@@H]2[C@H](CO)O1)NC1CCCC1,0.7,0.2,-0.9
C[C@H](CO)N1C[C@H](C)[C@H](CN(C)Cc2ccc(C(F)(F)F)cc2)Oc2c(NC(=O)c3ccc(-c4nccs4)cc3)cccc2C1=O,2.7,-2.3,15.7*
CC(C)NC(=O)Nc1ccc2c(c1)CC(=O)N([C@@H](C)CO)C[C@H](C)[C@H](CN(C)Cc1ccc(Oc3ccccc3)cc1)O2,-17.3,16.2,2.9
C[C@H](CO)N1C[C@H](C)[C@@H](CN(C)Cc2ccc(Oc3ccccc3)cc2)Oc2ccc(NC(=O)CCC(F)(F)F)cc2C1=O,?,0.4,-1.2
COCC(=O)N1CCC2(CC1)CN(C(=O)COC)[C@H](CO)c1c2c2ccc(OC)cc2n1C,-6.1,-0.3,.
C[C@@H]1CN([C@@H](C)CO)C(=O)c2cc(NC(=O)C3CCCCC3)ccc2O[C@@H](C)CCCCO[C@H]1CN(C)C(=O)NC1CCCCC1,-4.7,-0.1,4.5
